Data published in ChEMBL document CHEMBL1132636, “Phthalein derivatives as a new tool for selectivity in thymidylate synthase inhibition” (J Med Chem, 1999).
In brackets after ≈: the same amount, converted by molar mass.

Tested on: thymidylate synthase (Pneumocystis carinii)
Details: not given

SMILES | IF
O=C1OC(O)(c2ccccc2O)c2cccc3cccc1c23 (stereo unspecified) | 0.151
O=C1OC(c2ccc(O)cc2)(c2ccc(O)cc2)c2ccc3c4c(ccc1c24)CC3 | 0.344
O=C1OC(c2ccc(O)c(Cl)c2)(c2ccc(O)c(Cl)c2)c2ccccc21 | 0.725
O=C1OC(c2ccc(O)cc2)(c2ccc(O)cc2)c2cc3ccccc3cc21 | 0.459
COc1ccc(C2(c3ccc(OC)cc3)OC(=O)c3cccc4cccc2c34)cc1 | 0.749

Now from value to molecule:

IF | SMILES
0.582 | O=C1OC(c2ccc(O)c(F)c2)(c2ccc(O)c(F)c2)c2cc3ccccc3cc21
0.418 | O=C1OC(O)(c2ccc(O)c(Cl)c2)c2ccc([N+](=O)[O-])c3cccc1c23 (stereo unspecified)
0.498 | O=C1OC(c2ccc(O)cc2)(c2ccc(O)c3ccccc23)c2ccccc21 (stereo unspecified)
0.536 | O=C1OC(c2ccc(O)cc2)(c2ccc(O)cc2)c2ccc(Br)c3cccc1c23.O=C1OC(c2ccc(O)cc2)(c2ccc(O)cc2)c2cccc3c(Br)ccc1c23

Tested on: MT4
Assay: In vitro cytotoxicity against mock infected MT-4 cells.
Type: functional
Details: Homo sapiens
Procedure, shortened: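 Uninfected MT-4 cells, 1 × 10⁴ per well in RPMI with 10% FCS, with serial compound dilutions from a DMSO stock. Incubated 4 days at 37 °C, run in parallel with the anti-HIV assay. Viable cells counted by MTT; reported as CC50.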

SMILES | CC50 [µM]
O=C1OC(O)(c2ccccc2O)c2cccc3cccc1c23 (stereo unspecified) | 263
O=C1OC(c2ccc(O)cc2)(c2ccc(O)cc2)c2ccc(Br)c3cccc1c23.O=C1OC(c2ccc(O)cc2)(c2ccc(O)cc2)c2cccc3c(Br)ccc1c23 | 76
O=C1OC(O)(c2ccc(O)c(Cl)c2)c2ccc([N+](=O)[O-])c3cccc1c23 (stereo unspecified) | 66
O=C1OC(c2ccc(O)cc2)(c2ccc(O)cc2)c2ccc3c4c(ccc1c24)CC3 | 53
O=C1OC(c2ccc(O)cc2)(c2ccc(O)c3ccccc23)c2ccccc21 (stereo unspecified) | 54
O=C1OC(c2ccc(O)c(Cl)c2)(c2ccc(O)c(Cl)c2)c2ccccc21 | 77
O=C1OC(c2ccc(O)c(F)c2)(c2ccc(O)c(F)c2)c2cc3ccccc3cc21 | 94
O=C1OC(c2ccc(O)cc2)(c2ccc(O)cc2)c2cc3ccccc3cc21 | 79
COc1ccc(C2(c3ccc(OC)cc3)OC(=O)c3cccc4cccc2c34)cc1 | 21

Tested on: thymidylate synthase (Lactobacillus casei)
Details: not given

SMILES | IF
O=C1OC(O)(c2ccccc2O)c2cccc3cccc1c23 (stereo unspecified) | 0.781
O=C1OC(c2ccc(O)cc2)(c2ccc(O)cc2)c2ccc3c4c(ccc1c24)CC3 | 0.409
O=C1OC(c2ccc(O)c(Cl)c2)(c2ccc(O)c(Cl)c2)c2ccccc21 | 0.47
O=C1OC(c2ccc(O)cc2)(c2ccc(O)cc2)c2cc3ccccc3cc21 | 0.247
COc1ccc(C2(c3ccc(OC)cc3)OC(=O)c3cccc4cccc2c34)cc1 | 0.624

Next, values leading:

IF | SMILES
0.298 | O=C1OC(c2ccc(O)c(F)c2)(c2ccc(O)c(F)c2)c2cc3ccccc3cc21
0.086 | O=C1OC(O)(c2ccc(O)c(Cl)c2)c2ccc([N+](=O)[O-])c3cccc1c23 (stereo unspecified)
0.529 | O=C1OC(c2ccc(O)cc2)(c2ccc(O)c3ccccc23)c2ccccc21 (stereo unspecified)
0.112 | O=C1OC(c2ccc(O)cc2)(c2ccc(O)cc2)c2ccc(Br)c3cccc1c23.O=C1OC(c2ccc(O)cc2)(c2ccc(O)cc2)c2cccc3c(Br)ccc1c23

Tested on: Streptococcus
Assay: In vitro inhibition of Streptococcus growth.
Type: functional
Details: not given
Procedure, shortened: (§1)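 Bacterial clinical isolates (S. aureus, group D Streptococcus) grown in nutrient broth pH 7.2, inoculum 10³ cells/tube, with serial dilutions of compound from a DMSO stock.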

SMILES | MIC [µM]
O=C1OC(O)(c2ccccc2O)c2cccc3cccc1c23 (stereo unspecified) | 171 (≈ 50 µg/mL)
O=C1OC(c2ccc(O)cc2)(c2ccc(O)cc2)c2ccc3c4c(ccc1c24)CC3 | 16 (≈ 6.31 µg/mL)
O=C1OC(c2ccc(O)c(Cl)c2)(c2ccc(O)c(Cl)c2)c2ccccc21 | 32 (≈ 12.4 µg/mL)
O=C1OC(c2ccc(O)cc2)(c2ccc(O)cc2)c2cc3ccccc3cc21 | 34 (≈ 12.5 µg/mL)
COc1ccc(C2(c3ccc(OC)cc3)OC(=O)c3cccc4cccc2c34)cc1 | > 21

Stronger by MIC, values ahead:

MIC [µM] | SMILES
15 (≈ 6.07 µg/mL) | O=C1OC(c2ccc(O)c(F)c2)(c2ccc(O)c(F)c2)c2cc3ccccc3cc21
8 (≈ 2.97 µg/mL) | O=C1OC(O)(c2ccc(O)c(Cl)c2)c2ccc([N+](=O)[O-])c3cccc1c23 (stereo unspecified)
8 (≈ 2.95 µg/mL) | O=C1OC(c2ccc(O)cc2)(c2ccc(O)c3ccccc23)c2ccccc21 (stereo unspecified)
7 | O=C1OC(c2ccc(O)cc2)(c2ccc(O)cc2)c2ccc(Br)c3cccc1c23.O=C1OC(c2ccc(O)cc2)(c2ccc(O)cc2)c2cccc3c(Br)ccc1c23

Tested on: Streptococcus
Assay: In vitro minimum concentration for germicidal effect on Streptococcus.
Type: functional
Details: not given

SMILES | MGC [µM]
O=C1OC(O)(c2ccccc2O)c2cccc3cccc1c23 (stereo unspecified) | 263
O=C1OC(c2ccc(O)cc2)(c2ccc(O)cc2)c2ccc(Br)c3cccc1c23.O=C1OC(c2ccc(O)cc2)(c2ccc(O)cc2)c2cccc3c(Br)ccc1c23 | 28
O=C1OC(O)(c2ccc(O)c(Cl)c2)c2ccc([N+](=O)[O-])c3cccc1c23 (stereo unspecified) | 8
O=C1OC(c2ccc(O)cc2)(c2ccc(O)cc2)c2ccc3c4c(ccc1c24)CC3 | 32
O=C1OC(c2ccc(O)cc2)(c2ccc(O)c3ccccc23)c2ccccc21 (stereo unspecified) | 34
O=C1OC(c2ccc(O)c(Cl)c2)(c2ccc(O)c(Cl)c2)c2ccccc21 | 32
O=C1OC(c2ccc(O)c(F)c2)(c2ccc(O)c(F)c2)c2cc3ccccc3cc21 | 15
O=C1OC(c2ccc(O)cc2)(c2ccc(O)cc2)c2cc3ccccc3cc21 | 34

Tested on: Staphylococcus aureus
Assay: In vitro inhibition of Staphylococcus aureus growth.
Type: functional
Details: not given
Procedure, shortened: as §1

SMILES | MIC [µM]
O=C1OC(O)(c2ccccc2O)c2cccc3cccc1c23 (stereo unspecified) | > 263
O=C1OC(c2ccc(O)cc2)(c2ccc(O)cc2)c2ccc3c4c(ccc1c24)CC3 | 16 (≈ 6.31 µg/mL)
O=C1OC(c2ccc(O)c(Cl)c2)(c2ccc(O)c(Cl)c2)c2ccccc21 | 32 (≈ 12.4 µg/mL)
O=C1OC(c2ccc(O)cc2)(c2ccc(O)cc2)c2cc3ccccc3cc21 | 17 (≈ 6.26 µg/mL)
COc1ccc(C2(c3ccc(OC)cc3)OC(=O)c3cccc4cccc2c34)cc1 | > 21

Further lines, results first:

MIC [µM] | SMILES
15 (≈ 6.07 µg/mL) | O=C1OC(c2ccc(O)c(F)c2)(c2ccc(O)c(F)c2)c2cc3ccccc3cc21
4 (≈ 1.49 µg/mL) | O=C1OC(O)(c2ccc(O)c(Cl)c2)c2ccc([N+](=O)[O-])c3cccc1c23 (stereo unspecified)
17 (≈ 6.26 µg/mL) | O=C1OC(c2ccc(O)cc2)(c2ccc(O)c3ccccc23)c2ccccc21 (stereo unspecified)
7 | O=C1OC(c2ccc(O)cc2)(c2ccc(O)cc2)c2ccc(Br)c3cccc1c23.O=C1OC(c2ccc(O)cc2)(c2ccc(O)cc2)c2cccc3c(Br)ccc1c23

Tested on: Cryptococcus neoformans
Assay: In vitro inhibition of Cryptococcus neoformans growth.
Type: functional
Details: not given
Procedure, shortened: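 Cr. neoformans in Sabouraud dextrose broth pH 5.7, 10³ blastospores or CFU/tube, serial compound dilutions, 37 °C, read after 5 days. MIC is the lowest concentration with no macroscopic growth. MGC is taken by subculturing negative tubes onto drug-free Sabouraud agar.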

SMILES | MIC [µM]
O=C1OC(O)(c2ccccc2O)c2cccc3cccc1c23 (stereo unspecified) | 18.7 (≈ 5.47 µg/mL)
O=C1OC(c2ccc(O)cc2)(c2ccc(O)cc2)c2ccc3c4c(ccc1c24)CC3 | > 53
O=C1OC(c2ccc(O)c(Cl)c2)(c2ccc(O)c(Cl)c2)c2ccccc21 | > 77
O=C1OC(c2ccc(O)cc2)(c2ccc(O)cc2)c2cc3ccccc3cc21 | > 79
COc1ccc(C2(c3ccc(OC)cc3)OC(=O)c3cccc4cccc2c34)cc1 | > 21

Other lines, results leading:

MIC [µM] | SMILES
> 94 | O=C1OC(c2ccc(O)c(F)c2)(c2ccc(O)c(F)c2)c2cc3ccccc3cc21
> 66 | O=C1OC(O)(c2ccc(O)c(Cl)c2)c2ccc([N+](=O)[O-])c3cccc1c23 (stereo unspecified)
> 54 | O=C1OC(c2ccc(O)cc2)(c2ccc(O)c3ccccc23)c2ccccc21 (stereo unspecified)
37.5 | O=C1OC(c2ccc(O)cc2)(c2ccc(O)cc2)c2ccc(Br)c3cccc1c23.O=C1OC(c2ccc(O)cc2)(c2ccc(O)cc2)c2cccc3c(Br)ccc1c23

Tested on: Staphylococcus aureus
Assay: In vitro evaluation for minimum germicidal effect on Staphylococcus aureus was determined
Type: functional
Details: not given

SMILES | MGC [µM]
O=C1OC(c2ccc(O)cc2)(c2ccc(O)cc2)c2ccc(Br)c3cccc1c23.O=C1OC(c2ccc(O)cc2)(c2ccc(O)cc2)c2cccc3c(Br)ccc1c23 | 28
O=C1OC(O)(c2ccc(O)c(Cl)c2)c2ccc([N+](=O)[O-])c3cccc1c23 (stereo unspecified) | 17
O=C1OC(c2ccc(O)cc2)(c2ccc(O)cc2)c2ccc3c4c(ccc1c24)CC3 | 32
O=C1OC(c2ccc(O)cc2)(c2ccc(O)c3ccccc23)c2ccccc21 (stereo unspecified) | 54
O=C1OC(c2ccc(O)c(Cl)c2)(c2ccc(O)c(Cl)c2)c2ccccc21 | 64
O=C1OC(c2ccc(O)c(F)c2)(c2ccc(O)c(F)c2)c2cc3ccccc3cc21 | 30
O=C1OC(c2ccc(O)cc2)(c2ccc(O)cc2)c2cc3ccccc3cc21 | 68

Tested on: not listed separately
Assay: Ratio of cytotoxic concentration to that of minimum inhibitory concentration against Streptococcus (CC50/MIC50).
Type: functional
Details: not given

SMILES | SI
O=C1OC(O)(c2ccccc2O)c2cccc3cccc1c23 (stereo unspecified) | 1.5
O=C1OC(c2ccc(O)cc2)(c2ccc(O)cc2)c2ccc(Br)c3cccc1c23.O=C1OC(c2ccc(O)cc2)(c2ccc(O)cc2)c2cccc3c(Br)ccc1c23 | 10.8
O=C1OC(O)(c2ccc(O)c(Cl)c2)c2ccc([N+](=O)[O-])c3cccc1c23 (stereo unspecified) | 8.24
O=C1OC(c2ccc(O)cc2)(c2ccc(O)cc2)c2ccc3c4c(ccc1c24)CC3 | 3.3
O=C1OC(c2ccc(O)cc2)(c2ccc(O)c3ccccc23)c2ccccc21 (stereo unspecified) | 6.7
O=C1OC(c2ccc(O)c(Cl)c2)(c2ccc(O)c(Cl)c2)c2ccccc21 | 2.4
O=C1OC(c2ccc(O)c(F)c2)(c2ccc(O)c(F)c2)c2cc3ccccc3cc21 | 6.2
O=C1OC(c2ccc(O)cc2)(c2ccc(O)cc2)c2cc3ccccc3cc21 | 2.3

Target: T1, Thymidylate synthase (Lactobacillus casei) (UniProt P00469)
T1 sequence (whole entry): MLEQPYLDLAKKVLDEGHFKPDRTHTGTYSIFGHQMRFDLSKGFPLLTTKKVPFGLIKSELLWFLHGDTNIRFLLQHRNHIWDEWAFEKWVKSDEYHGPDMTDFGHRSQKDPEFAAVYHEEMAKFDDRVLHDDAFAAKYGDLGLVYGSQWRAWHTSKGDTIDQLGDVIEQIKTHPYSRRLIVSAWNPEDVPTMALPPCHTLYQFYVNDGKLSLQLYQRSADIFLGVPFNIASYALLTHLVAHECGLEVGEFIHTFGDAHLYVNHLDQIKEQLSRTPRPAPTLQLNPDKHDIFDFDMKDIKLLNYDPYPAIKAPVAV
Assay: Compound was evaluated for the percentage inhibition against Lactobacillus casei Thymidylate synthase (LcTS) at 27 uM
Details: Lacticaseibacillus casei
Procedure, shortened: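 Single concentration 27 µM, initial TS rates measured with and without inhibitor; IF = Vii/Vi. Purified L. casei TS, TES 50 mM pH 7.4 buffer with MgCl2, formaldehyde, EDTA, 2-mercaptoethanol; dUMP 120 µM, folate 60 µM, 20 °C. Read-out is absorbance rise at 340 nm. At least three determinations, each within 10% of the mean.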

inhibition [%] | SMILES
47 | COc1ccc(C2(c3ccc(OC)cc3)OC(=O)c3cccc4cccc2c34)cc1

Target: Thymidylate synthase (Homo sapiens) (UniProt P04818)
Sequence (P04818 2-313 limits assumed): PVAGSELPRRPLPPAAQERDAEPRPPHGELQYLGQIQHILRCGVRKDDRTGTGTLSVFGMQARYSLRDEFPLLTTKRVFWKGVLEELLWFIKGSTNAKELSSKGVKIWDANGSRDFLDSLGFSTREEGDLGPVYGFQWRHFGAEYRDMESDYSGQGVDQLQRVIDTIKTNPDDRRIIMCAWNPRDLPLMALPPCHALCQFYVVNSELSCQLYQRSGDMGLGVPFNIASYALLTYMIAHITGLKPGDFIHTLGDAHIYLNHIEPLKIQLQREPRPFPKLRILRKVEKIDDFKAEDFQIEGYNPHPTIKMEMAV
Details: not given

SMILES | IF
O=C1OC(O)(c2ccccc2O)c2cccc3cccc1c23 (stereo unspecified) | 0.957
O=C1OC(c2ccc(O)cc2)(c2ccc(O)cc2)c2ccc3c4c(ccc1c24)CC3 | 0.475
O=C1OC(c2ccc(O)c(Cl)c2)(c2ccc(O)c(Cl)c2)c2ccccc21 | 0.67
O=C1OC(c2ccc(O)cc2)(c2ccc(O)cc2)c2cc3ccccc3cc21 | 0.594
COc1ccc(C2(c3ccc(OC)cc3)OC(=O)c3cccc4cccc2c34)cc1 | 1

Continued, values first:

IF | SMILES
0.521 | O=C1OC(c2ccc(O)c(F)c2)(c2ccc(O)c(F)c2)c2cc3ccccc3cc21
1 | O=C1OC(O)(c2ccc(O)c(Cl)c2)c2ccc([N+](=O)[O-])c3cccc1c23 (stereo unspecified)
0.172 | O=C1OC(c2ccc(O)cc2)(c2ccc(O)c3ccccc23)c2ccccc21 (stereo unspecified)
0.453 | O=C1OC(c2ccc(O)cc2)(c2ccc(O)cc2)c2ccc(Br)c3cccc1c23.O=C1OC(c2ccc(O)cc2)(c2ccc(O)cc2)c2cccc3c(Br)ccc1c23

Tested on: thymidylate synthase (Cryptococcus neoformans)
Details: not given

SMILES | IF
O=C1OC(O)(c2ccccc2O)c2cccc3cccc1c23 (stereo unspecified) | 0.576
O=C1OC(c2ccc(O)cc2)(c2ccc(O)cc2)c2ccc3c4c(ccc1c24)CC3 | 0.344
O=C1OC(c2ccc(O)c(Cl)c2)(c2ccc(O)c(Cl)c2)c2ccccc21 | 0.704
O=C1OC(c2ccc(O)cc2)(c2ccc(O)cc2)c2cc3ccccc3cc21 | 0.215
COc1ccc(C2(c3ccc(OC)cc3)OC(=O)c3cccc4cccc2c34)cc1 | 0.836

Second part, the molecule after the results:

IF | SMILES
0.507 | O=C1OC(c2ccc(O)c(F)c2)(c2ccc(O)c(F)c2)c2cc3ccccc3cc21
< 0.04 | O=C1OC(O)(c2ccc(O)c(Cl)c2)c2ccc([N+](=O)[O-])c3cccc1c23 (stereo unspecified)
0.389 | O=C1OC(c2ccc(O)cc2)(c2ccc(O)c3ccccc23)c2ccccc21 (stereo unspecified)
0.243 | O=C1OC(c2ccc(O)cc2)(c2ccc(O)cc2)c2ccc(Br)c3cccc1c23.O=C1OC(c2ccc(O)cc2)(c2ccc(O)cc2)c2cccc3c(Br)ccc1c23
